Laboratory results as given in the M2OR odorant receptor database.

Legend:
Details in all cases: stereoisomer not certain
[1] = biological target: T1, OR52I1 (Homo sapiens) (UniProt Q8NGK6)
T1 sequence (whole entry): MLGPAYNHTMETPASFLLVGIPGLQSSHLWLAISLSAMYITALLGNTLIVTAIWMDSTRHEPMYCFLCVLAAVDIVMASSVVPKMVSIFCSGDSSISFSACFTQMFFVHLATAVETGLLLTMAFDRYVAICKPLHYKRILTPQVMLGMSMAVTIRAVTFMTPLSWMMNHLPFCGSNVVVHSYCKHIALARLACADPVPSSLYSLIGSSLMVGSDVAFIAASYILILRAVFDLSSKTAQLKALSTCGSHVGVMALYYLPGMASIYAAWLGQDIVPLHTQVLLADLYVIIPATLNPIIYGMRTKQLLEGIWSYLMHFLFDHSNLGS
Procedure, shortened: (§1)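 Each receptor–molecule pair is labelled responsive or non-responsive (inactive) according to whether the original authors judged the measured signal statistically different from baseline. The data were taken from the main text and supplementary material of published papers and checked for typos and inconsistencies. Assay methods differed by source, with transient luciferase assays in mammalian cell lines being common.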

[2] = biological target: T2, OR52I2 (Homo sapiens) (UniProt Q8NH67)
T2 sequence (whole entry): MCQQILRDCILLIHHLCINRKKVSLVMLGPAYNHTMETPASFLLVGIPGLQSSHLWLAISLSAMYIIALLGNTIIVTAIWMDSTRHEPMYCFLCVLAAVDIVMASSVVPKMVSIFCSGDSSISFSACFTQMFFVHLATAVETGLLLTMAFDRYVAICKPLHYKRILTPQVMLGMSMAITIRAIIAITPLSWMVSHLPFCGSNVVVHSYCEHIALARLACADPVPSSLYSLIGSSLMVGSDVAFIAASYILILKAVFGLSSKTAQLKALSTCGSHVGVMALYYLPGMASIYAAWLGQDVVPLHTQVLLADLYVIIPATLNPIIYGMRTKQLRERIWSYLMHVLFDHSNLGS
Procedure, shortened: as §1

[3] = biological target: OR52J3 (Homo sapiens) (UniProt Q8NH60)
Chain of OR52J3 (Homo sapiens) (Q8NH60 whole entry): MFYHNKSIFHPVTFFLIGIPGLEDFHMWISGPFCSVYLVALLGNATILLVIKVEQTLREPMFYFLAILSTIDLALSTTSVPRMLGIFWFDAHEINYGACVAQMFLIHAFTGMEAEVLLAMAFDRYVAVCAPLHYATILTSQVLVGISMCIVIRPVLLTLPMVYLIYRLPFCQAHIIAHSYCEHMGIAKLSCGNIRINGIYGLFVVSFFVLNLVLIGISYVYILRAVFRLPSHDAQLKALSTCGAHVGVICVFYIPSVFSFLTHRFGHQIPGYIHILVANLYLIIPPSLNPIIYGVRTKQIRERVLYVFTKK
Procedure, shortened: as §1

[4] = biological target: T3, OR52K1 (Homo sapiens) (UniProt Q8NGK4)
T3 sequence (whole entry): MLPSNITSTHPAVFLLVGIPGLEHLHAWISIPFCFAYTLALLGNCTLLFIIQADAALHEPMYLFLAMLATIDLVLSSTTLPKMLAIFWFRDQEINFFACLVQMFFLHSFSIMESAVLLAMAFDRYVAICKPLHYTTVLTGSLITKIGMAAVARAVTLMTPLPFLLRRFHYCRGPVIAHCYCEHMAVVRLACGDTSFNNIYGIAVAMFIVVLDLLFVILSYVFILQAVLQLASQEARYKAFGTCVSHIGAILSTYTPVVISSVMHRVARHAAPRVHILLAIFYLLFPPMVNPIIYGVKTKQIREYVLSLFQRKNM
Procedure, shortened: as §1

[5] = biological target: T4, OR52K2 (Homo sapiens) (UniProt Q8NGK3)
T4 sequence (whole entry): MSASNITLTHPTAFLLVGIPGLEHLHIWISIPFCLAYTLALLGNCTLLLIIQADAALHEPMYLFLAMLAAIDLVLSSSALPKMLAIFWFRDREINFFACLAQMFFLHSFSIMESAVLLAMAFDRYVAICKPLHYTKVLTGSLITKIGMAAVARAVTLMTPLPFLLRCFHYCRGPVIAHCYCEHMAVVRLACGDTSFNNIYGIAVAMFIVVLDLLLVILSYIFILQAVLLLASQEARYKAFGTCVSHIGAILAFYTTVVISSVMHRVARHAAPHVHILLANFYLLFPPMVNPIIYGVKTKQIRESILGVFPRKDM
Procedure, shortened: as §1

[6] = biological target: T5, OR52L1 (Homo sapiens) (UniProt Q8NGH7)
T5 sequence (whole entry): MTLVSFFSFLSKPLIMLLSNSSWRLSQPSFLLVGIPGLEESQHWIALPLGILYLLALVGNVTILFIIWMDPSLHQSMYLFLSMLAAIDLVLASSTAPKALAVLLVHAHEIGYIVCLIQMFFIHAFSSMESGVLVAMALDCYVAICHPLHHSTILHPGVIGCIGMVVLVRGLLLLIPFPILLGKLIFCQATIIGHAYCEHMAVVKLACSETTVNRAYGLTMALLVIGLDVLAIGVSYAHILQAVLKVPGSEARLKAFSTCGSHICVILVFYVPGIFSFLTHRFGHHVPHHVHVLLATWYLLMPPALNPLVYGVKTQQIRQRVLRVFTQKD
Procedure, shortened: as §1

[7] = biological target: T6, OR52M1 (Homo sapiens) (UniProt Q8NGK5)
T6 sequence (whole entry): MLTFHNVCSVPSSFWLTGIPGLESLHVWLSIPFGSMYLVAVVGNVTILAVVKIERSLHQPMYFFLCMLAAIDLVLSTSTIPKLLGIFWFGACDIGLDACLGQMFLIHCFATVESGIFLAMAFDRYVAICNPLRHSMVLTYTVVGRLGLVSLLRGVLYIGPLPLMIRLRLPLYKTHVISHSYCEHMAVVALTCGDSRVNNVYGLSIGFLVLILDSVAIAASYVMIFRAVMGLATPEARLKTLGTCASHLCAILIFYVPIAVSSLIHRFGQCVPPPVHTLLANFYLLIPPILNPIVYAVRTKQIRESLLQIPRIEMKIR
Procedure, shortened: as §1

[8] = biological target: T7, OR52N1 (Homo sapiens) (UniProt Q8NH53)
T7 sequence (whole entry): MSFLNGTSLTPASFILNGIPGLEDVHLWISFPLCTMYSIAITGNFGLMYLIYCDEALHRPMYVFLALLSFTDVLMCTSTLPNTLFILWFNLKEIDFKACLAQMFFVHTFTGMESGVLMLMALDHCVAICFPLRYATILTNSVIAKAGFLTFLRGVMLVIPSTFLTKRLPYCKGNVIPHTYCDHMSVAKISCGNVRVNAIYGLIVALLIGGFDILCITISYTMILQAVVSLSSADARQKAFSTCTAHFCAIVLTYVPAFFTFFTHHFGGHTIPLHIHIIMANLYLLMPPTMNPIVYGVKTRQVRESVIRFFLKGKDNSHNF
Procedure, shortened: as §1

[9] = biological target: T8, OR52N2 (Homo sapiens) (UniProt Q8NGI0)
T8 sequence (whole entry): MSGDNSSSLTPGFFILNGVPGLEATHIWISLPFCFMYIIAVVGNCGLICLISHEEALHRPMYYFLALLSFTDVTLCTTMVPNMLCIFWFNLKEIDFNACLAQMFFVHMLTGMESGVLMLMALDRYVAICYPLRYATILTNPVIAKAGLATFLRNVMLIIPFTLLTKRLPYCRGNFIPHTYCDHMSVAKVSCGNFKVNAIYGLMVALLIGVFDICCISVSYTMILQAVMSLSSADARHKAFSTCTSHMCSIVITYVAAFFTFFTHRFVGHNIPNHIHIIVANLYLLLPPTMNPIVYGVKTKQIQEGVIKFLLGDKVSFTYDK
Procedure, shortened: as §1

[10] = biological target: T9, OR52N4 (Homo sapiens) (UniProt Q8NGI2)
T9 sequence (whole entry): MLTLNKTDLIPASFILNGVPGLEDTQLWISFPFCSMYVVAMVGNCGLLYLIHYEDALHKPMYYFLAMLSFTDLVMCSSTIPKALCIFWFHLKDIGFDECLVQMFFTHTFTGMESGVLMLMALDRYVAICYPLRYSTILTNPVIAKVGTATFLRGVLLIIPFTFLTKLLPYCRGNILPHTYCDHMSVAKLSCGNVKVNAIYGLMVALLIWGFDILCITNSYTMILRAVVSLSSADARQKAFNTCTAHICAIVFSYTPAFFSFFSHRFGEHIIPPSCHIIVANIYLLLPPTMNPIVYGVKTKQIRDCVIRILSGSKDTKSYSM
Procedure, shortened: as §1

[11] = biological target: T10, OR52N5 (Homo sapiens) (UniProt Q8NH56)
T10 sequence (whole entry): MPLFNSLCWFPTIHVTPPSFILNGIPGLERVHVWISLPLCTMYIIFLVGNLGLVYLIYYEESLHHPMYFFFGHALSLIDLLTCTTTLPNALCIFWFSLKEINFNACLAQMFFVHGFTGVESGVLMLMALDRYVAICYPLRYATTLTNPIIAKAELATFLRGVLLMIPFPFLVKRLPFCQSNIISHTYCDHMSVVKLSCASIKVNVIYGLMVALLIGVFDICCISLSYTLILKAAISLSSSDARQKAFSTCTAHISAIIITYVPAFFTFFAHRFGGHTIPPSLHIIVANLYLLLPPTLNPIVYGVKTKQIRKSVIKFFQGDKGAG
Procedure, shortened: as §1

[12] = biological target: T11, OR52R1 (Homo sapiens) (UniProt Q8NGF1)
T11 sequence (whole entry): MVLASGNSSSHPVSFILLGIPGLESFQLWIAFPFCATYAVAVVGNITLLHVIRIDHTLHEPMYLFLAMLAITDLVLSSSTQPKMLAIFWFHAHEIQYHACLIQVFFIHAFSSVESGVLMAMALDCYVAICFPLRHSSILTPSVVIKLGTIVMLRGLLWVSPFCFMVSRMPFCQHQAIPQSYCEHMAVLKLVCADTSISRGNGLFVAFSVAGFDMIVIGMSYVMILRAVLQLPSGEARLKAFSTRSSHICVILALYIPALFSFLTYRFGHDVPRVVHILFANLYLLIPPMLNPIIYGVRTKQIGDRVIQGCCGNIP
Procedure, shortened: as §1

[13] = biological target: T12, OR52W1 (Homo sapiens) (UniProt Q6IF63)
T12 sequence (whole entry): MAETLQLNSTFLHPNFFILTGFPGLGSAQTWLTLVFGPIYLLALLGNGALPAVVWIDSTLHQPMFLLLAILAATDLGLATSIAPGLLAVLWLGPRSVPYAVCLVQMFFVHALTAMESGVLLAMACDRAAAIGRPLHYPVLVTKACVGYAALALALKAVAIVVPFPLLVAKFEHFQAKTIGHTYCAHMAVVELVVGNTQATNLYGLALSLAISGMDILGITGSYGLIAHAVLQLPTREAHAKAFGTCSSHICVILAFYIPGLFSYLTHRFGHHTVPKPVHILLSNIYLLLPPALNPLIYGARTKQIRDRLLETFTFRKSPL
Procedure, shortened: as §1

[14] = biological target: OR52Z1P (Homo sapiens) (UniProt P0C646)
Chain of OR52Z1P (Homo sapiens) (P0C646 whole entry): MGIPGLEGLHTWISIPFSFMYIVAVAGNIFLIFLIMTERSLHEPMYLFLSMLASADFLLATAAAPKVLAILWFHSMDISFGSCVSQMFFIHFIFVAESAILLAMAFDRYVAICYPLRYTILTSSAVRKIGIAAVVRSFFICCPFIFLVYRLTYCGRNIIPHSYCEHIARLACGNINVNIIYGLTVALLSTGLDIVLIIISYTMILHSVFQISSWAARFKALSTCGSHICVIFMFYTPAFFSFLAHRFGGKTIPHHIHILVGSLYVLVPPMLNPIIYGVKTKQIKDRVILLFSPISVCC
Procedure, shortened: as §1

[15] = biological target: T13, OR56A1 (Homo sapiens) (UniProt Q8NGH5)
T13 sequence (whole entry): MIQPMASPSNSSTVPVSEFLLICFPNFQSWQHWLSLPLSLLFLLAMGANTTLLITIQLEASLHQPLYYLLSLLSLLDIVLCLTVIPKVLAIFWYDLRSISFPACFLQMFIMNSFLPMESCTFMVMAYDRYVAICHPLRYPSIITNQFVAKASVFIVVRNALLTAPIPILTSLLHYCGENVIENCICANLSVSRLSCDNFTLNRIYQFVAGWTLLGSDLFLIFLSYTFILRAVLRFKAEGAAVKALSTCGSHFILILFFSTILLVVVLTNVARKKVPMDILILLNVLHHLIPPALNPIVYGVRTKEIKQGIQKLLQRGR
Procedure, shortened: as §1

[16] = biological target: T14, OR56A3 (Homo sapiens) (UniProt Q8NH54)
T14 sequence (whole entry): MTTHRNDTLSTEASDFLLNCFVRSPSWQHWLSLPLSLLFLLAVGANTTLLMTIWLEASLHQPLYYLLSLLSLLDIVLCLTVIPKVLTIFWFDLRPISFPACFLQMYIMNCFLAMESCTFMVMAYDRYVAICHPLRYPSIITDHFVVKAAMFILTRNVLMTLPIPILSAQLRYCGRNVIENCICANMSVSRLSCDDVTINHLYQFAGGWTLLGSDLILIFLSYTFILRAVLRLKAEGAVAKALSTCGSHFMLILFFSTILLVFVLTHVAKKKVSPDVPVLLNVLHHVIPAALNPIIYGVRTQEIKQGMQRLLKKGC
Procedure, shortened: as §1

[17] = biological target: T15, OR56A4 (Homo sapiens) (UniProt Q8NGH8)
T15 sequence (whole entry): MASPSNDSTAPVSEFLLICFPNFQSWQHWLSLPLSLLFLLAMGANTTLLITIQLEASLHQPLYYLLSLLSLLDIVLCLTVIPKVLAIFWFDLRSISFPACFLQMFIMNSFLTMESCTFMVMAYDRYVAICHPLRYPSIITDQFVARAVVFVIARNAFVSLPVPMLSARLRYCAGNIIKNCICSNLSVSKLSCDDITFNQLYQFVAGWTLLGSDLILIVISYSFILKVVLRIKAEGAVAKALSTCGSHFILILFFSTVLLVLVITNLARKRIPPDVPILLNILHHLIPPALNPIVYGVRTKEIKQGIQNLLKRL
Procedure, shortened: as §1

[18] = biological target: T16, OR56A5 (Homo sapiens) (UniProt P0C7T3)
T16 sequence (whole entry): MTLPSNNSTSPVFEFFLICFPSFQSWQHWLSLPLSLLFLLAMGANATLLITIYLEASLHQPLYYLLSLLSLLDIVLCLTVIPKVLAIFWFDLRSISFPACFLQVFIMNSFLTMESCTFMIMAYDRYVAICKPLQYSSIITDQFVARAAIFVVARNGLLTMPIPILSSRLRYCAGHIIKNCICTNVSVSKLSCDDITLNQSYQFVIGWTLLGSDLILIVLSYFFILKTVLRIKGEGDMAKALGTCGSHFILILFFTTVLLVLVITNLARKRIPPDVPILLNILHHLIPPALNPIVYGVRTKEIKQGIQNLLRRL
Procedure, shortened: as §1

[19] = biological target: T17, OR56B1 (Homo sapiens) (UniProt Q8NGI3)
T17 sequence (whole entry): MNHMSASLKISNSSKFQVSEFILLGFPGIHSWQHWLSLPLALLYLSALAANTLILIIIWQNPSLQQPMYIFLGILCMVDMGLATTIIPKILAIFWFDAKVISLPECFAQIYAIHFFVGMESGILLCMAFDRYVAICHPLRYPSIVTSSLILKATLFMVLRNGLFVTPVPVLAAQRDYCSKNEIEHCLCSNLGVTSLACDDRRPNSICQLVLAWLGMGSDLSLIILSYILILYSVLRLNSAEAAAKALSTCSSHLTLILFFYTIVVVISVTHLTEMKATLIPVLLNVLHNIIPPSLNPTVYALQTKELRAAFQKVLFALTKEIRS
Procedure, shortened: as §1

Measured: odorant receptor agonist call

CC(=O)c1c(C)c([N+](=O)[O-])c(C(C)(C)C)c([N+](=O)[O-])c1C
inactive: all assays above
